# Experiments:
# Mus musculus = species: Mus musculus; test: Inhibition of the electrically induced muscle contractions was determined using the mouse vas deferens; type: functional
# Procedure, shortened: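 Vas deferens segments in Krebs buffer, placed between platinum electrodes with isometric force recording at 0.5 g resting tension. Stimulated with 400 ms trains (1 ms pulses, 10 Hz, supramaximal voltage). Cumulative concentrations were each allowed maximal effect before the next.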
# Cavia porcellus = species: Cavia porcellus; test: Inhibition of the electrically induced muscle contractions was determined using the guinea pig ileum; type: functional
# Procedure, shortened: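 Intact ileum segments (about 3 cm) suspended under 1 g tension in modified Krebs buffer containing 1.20 mM MgSO4. Field-stimulated with square-wave pulses at 0.1 Hz, 0.5 ms, supramaximal voltage. Cumulative concentrations were each given time for maximal response before the next.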
# [1] = molecular target: Delta-type opioid receptor (Rattus norvegicus, UniProt P33533); test: Binding affinity of compound evaluated for Opioid receptor delta 1 isolated from rat brain
# Delta-type opioid receptor, sequence (P33533 whole entry): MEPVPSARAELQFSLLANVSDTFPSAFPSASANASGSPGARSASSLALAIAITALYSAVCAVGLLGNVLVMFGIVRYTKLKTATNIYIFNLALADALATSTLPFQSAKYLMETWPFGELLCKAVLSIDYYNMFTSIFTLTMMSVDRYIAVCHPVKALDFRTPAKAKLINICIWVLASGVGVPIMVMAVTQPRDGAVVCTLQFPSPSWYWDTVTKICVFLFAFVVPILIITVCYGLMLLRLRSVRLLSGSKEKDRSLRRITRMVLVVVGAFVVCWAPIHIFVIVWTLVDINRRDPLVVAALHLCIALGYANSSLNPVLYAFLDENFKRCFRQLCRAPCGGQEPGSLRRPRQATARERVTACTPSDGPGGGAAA
Compound,EC50 (Mus musculus; Mus musculus) [nM],"EC50 (Cavia porcellus; Cavia porcellus, Ileum) [nM]",Ki [1] [nM],EC50 (Mus musculus) [nM],EC50 (Cavia porcellus) [nM]
C=CCN1C[C@H](C)N([C@@H](c2cccc(O)c2)c2cccc(C(=O)N(CCCC)c3ccccc3)c2)C[C@H]1C,1.7,41,,,
C=CCN1C[C@H](C)N([C@@H](c2cccc(O)c2)c2cccc(C(=O)N(C)c3ccc(Cl)cc3)c2)C[C@H]1C,2.6,4.9,2.73,,
C=CCN1C[C@H](C)N([C@@H](c2cccc(O)c2)c2cccc(C(=O)N(C)c3ccccc3C(F)(F)F)c2)C[C@H]1C,0.95,5.6,,,
C=CCN1C[C@H](C)N([C@@H](c2cccc(O)c2)c2cccc(C(=O)N(C)CCc3ccccc3)c2)C[C@H]1C,0.34,6.6,,,
C=CCN1C[C@H](C)N([C@@H](c2cccc(O)c2)c2cccc(C(=O)N(C)c3ccccc3)c2)C[C@H]1C,1.7,59.5,1.37,,
C=CCN1C[C@H](C)N([C@@H](c2cccc(O)c2)c2cccc(C(=O)N(c3ccccc3)C3CC3)c2)C[C@H]1C,1.42,1.23,1.92,,
C=CCN1C[C@H](C)N([C@@H](c2cccc(O)c2)c2cccc(C(=O)N(C)c3ccccc3F)c2)C[C@H]1C,0.69,4.1,,,
C=CCN1C[C@H](C)N([C@@H](c2cccc(O)c2)c2cccc(C(=O)N3CCCc4ccccc43)c2)C[C@H]1C,1.05,11.5,1.18,,
C=CCN1C[C@H](C)N([C@@H](c2cccc(O)c2)c2cccc(C(=O)N(CCC)c3ccccc3)c2)C[C@H]1C,2.4,18,1.26,,
C=CCN1C[C@H](C)N([C@@H](c2cccc(O)c2)c2cccc(C(=O)N(C)c3ccc([N+](=O)[O-])cc3)c2)C[C@H]1C,2.3,4.1,,,
C=CCN1C[C@H](C)N([C@H](c2cccc(O)c2)c2cccc(C(=O)N(C)c3ccccc3)c2)C[C@H]1C,0.47,1.22,,,
C=CCN1C[C@H](C)N([C@@H](c2cccc(O)c2)c2cccc(C(=O)N(C)c3ccc(OC)cc3)c2)C[C@H]1C,0.36,1.1,2.01,,
C=CCN1C[C@H](C)N([C@@H](c2cccc(O)c2)c2cccc(C(=O)N(CC)c3ccc(F)cc3)c2)C[C@H]1C,1.4,4,,,
C=CCN1C[C@H](C)N([C@H](c2cccc(O)c2)c2cccc(C(=O)N(CC)CC)c2)C[C@H]1C,5.85,4.35,2.1,,
C=CCN1C[C@H](C)N([C@@H](c2cccc(O)c2)c2cccc(C(=O)N(CCC)c3ccc(F)cc3)c2)C[C@H]1C,0.68,1050,2.75,,
C=CCN1C[C@H](C)N([C@@H](c2cccc(O)c2)c2cccc(C(=O)N(CC)c3ccccc3)c2)C[C@H]1C,0.96,0.94,2.17,,
C=CCN1C[C@H](C)N([C@@H](c2cccc(O)c2)c2cccc(C(=O)N(C)Cc3ccccc3)c2)C[C@H]1C,5.6,6.07,,,
C=CCN1C[C@H](C)N([C@@H](c2cccc(O)c2)c2cccc(C(=O)N(C)c3ccc(F)cc3)c2)C[C@H]1C,1.1,0.67,1.4,,
"C=CCN1C[C@H](C)N(C(c2ccc(C(=O)N(CC)CC)cc2)c2cccc(O)c2)C[C@H]1C (single isomer, unassigned)",0.2,150,1.8,,
C=CCN1C[C@H](C)N([C@@H](c2cccc(O)c2)c2cccc(C(=O)N(C)c3cccc(F)c3)c2)C[C@H]1C (stereo in doubt; 24),,,0.18,0.79,3.4
C=CCN1C[C@H](C)N([C@@H](c2cccc(O)c2)c2cccc(C(=O)N(C)c3cccc(F)c3)c2)C[C@H]1C (stereo in doubt; 32),,,11.4,25.3,1800

# — ChEMBL document CHEMBL1145968, “3-(alphaR)-alpha-((2S,5R)-4-allyl-2,5-dimethyl-1-piperazinyl)-3-hydroxybenzyl)-N-alkyl-N-arylbenzamides: potent, non-peptidic agonists of both the micro and delta opioid receptors” (J Med Chem, 2003)
